From ChEMBL document CHEMBL4819109, “Discovery of boronic acid-based potent activators of tumor pyruvate kinase M2 and development of gastroretentive nanoformulation for oral dosing” (Bioorg Med Chem Lett, 2021)
Active and inactive are the calls of the source. The calls are words filed in the database; no cut-off is given here.

Key:
COLO 201 = test: Growth inhibition of human Colo-201 cells by MTT assay; type: functional, cell-based
Outline: (§1)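 Cells were treated with varying compound concentrations and viability was read by MTT assay. IC50 values are reported ± error. Normal fibroblasts were tested alongside.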

MDA-MB-231 = test: Growth inhibition of human MDA-MB-231 cells by MTT assay; type: functional, cell-based; outline: as §1
[1] = Growth inhibition of human BCL2 Jurkat cells by MTT assay; type: functional; outline: as §1
[2] = Growth inhibition of human Mesenchymal stem cells by MTT assay; type: tissue-based; outline: as §1
MCF7 [3] = test: Growth inhibition of human MCF7 cells by MTT assay; type: functional, cell-based; outline: as §1
Pyruvate kinase PKM [4] = target: T1, Pyruvate kinase PKM (Homo sapiens, UniProt P14618); test: Activation of PKM2 (unknown origin) by pyruvate kinase-lactate dehydrogenase coupled assay
Target sequence in this assay (P14618 whole entry): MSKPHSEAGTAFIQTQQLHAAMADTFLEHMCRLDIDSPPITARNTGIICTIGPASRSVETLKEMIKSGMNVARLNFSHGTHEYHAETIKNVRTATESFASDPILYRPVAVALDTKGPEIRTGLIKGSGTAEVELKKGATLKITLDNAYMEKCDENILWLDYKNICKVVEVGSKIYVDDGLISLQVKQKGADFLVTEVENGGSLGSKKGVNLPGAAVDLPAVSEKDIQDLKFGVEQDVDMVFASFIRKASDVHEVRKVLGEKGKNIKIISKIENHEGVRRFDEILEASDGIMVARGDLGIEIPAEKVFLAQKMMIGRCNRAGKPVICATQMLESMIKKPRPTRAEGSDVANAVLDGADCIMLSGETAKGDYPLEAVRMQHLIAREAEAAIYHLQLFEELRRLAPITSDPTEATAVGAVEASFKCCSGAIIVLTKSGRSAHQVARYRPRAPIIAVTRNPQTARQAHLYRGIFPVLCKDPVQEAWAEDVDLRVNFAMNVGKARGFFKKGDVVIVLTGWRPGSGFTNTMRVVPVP

Pyruvate kinase PKM [5] = target: T1, Pyruvate kinase PKM; test: Activation of […] in human MCF7 cells assessed as increase in tetramer formation at 100 nM measured after 48 hrs by DSS cross linker assay; type: cell-based; conditions: filed as activator
Outline: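 MCF-7 cells exposed to 100 nM for 48 h, then cross-linked with disuccinimidyl suberate (DSS). Tetrameric PKM2 was read as the 250 kDa band and compared with untreated MCF-7 control cells.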
Target sequence in this assay (P14618 2-531 limits assumed): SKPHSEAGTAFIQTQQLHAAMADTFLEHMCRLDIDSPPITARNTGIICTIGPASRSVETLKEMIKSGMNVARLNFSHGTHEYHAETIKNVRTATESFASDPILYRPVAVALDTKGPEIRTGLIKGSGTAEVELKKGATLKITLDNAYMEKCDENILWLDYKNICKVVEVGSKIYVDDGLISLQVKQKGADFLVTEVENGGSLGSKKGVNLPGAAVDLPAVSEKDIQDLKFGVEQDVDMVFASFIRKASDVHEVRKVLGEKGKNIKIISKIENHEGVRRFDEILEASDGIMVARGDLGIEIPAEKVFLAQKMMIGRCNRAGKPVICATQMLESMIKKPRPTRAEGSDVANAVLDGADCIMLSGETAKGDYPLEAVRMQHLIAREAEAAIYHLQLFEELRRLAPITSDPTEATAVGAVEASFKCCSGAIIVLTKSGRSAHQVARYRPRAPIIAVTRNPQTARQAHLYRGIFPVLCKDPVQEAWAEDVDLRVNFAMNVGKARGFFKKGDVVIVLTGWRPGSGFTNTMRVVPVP

MCF7 [6] = test: Induction of apoptosis in human MCF7 cells assessed as necrotic cells at 100 nM incubated for 48 hrs by AnnexinV/PI staining based flow cytometry; type: functional
MCF7 [7] = test: Induction of apoptosis in human MCF7 cells assessed as late apoptotic cells at 100 nM incubated for 48 hrs by AnnexinV/PI staining based flow cytometry; type: functional
MCF7 [8] = test: Induction of apoptosis in human MCF7 cells assessed as viable cells at 100 nM incubated for 48 hrs by AnnexinV/PI staining based flow cytometry; type: functional; conditions: read-out: Activity
MCF7 [9] = test: Induction of apoptosis in human MCF7 cells assessed as early apoptotic cells at 100 nM incubated for 48 hrs by AnnexinV/PI staining based flow cytometry; type: functional
Pyruvate kinase PKM [10] = target: T1, Pyruvate kinase PKM; test: Activation of PKM2 (unknown origin) assessed as increase in tetramer formation by measuring scattering by Dynamic Light Scattering assay; conditions: filed as activator
Target sequence in this assay (P14618 2-531 limits assumed): as above

| IC50 (COLO 201) | IC50 (MDA-MB-231) | IC50 (MCF7 [3]) | EC50 (Pyruvate kinase PKM [4]) | Activity (Pyruvate kinase PKM [5]) | Activity (Pyruvate kinase PKM [10]) | Structure (SMILES) | IC50 [1] | IC50 [2] | Activity (MCF7 [6]) | Activity (MCF7 [7]) | viability at 0.1 µM (MCF7 [8]) | Activity (MCF7 [9]) |
| --- | --- | --- | --- | --- | --- | --- | --- | --- | --- | --- | --- | --- |
| 5.58 µM | 36.6 µM | 2.71 µM | 6.11 µM |  |  | CCOC(=O)/C(=C\c1ccc(B(O)O)cc1)C(=O)c1sc(Nc2ccc(F)cc2)nc1-c1ccccc1 | 0.09 µM | 29.4 µM |  |  |  |  |
| 2.81 µM | 38 µM | 1.5 µM | 7.15 µM |  |  | CCOC(=O)/C(=C\c1ccc(B(O)O)cc1)C(=O)c1sc(Nc2ccccc2)nc1N(C)C | 6.36 µM | 40.6 µM |  |  |  |  |
| 3.75 µM | 34.9 µM | 0.08 µM | 5.69 µM | Active | Active | CCOC(=O)/C(=C\c1ccc(B(O)O)cc1)C(=O)c1sc(Nc2ccc(Cl)cc2)nc1N(C)C | 2.82 µM | 23.9 µM | 22.37% | 23.5% | 45.3% | 8.81% |
| 0.8 µM | 1.3 µM |  |  |  |  | COc1cccc2c1C(=O)c1c(O)c3c(c(O)c1C2=O)C[C@@](O)(C(=O)CO)C[C@@H]3O[C@H]1C[C@H](N)[C@H](O)[C@H](C)O1 [DOXORUBICIN] | 3.03 µM | 2.37 µM |  |  |  |  |
| 5.5 µM | 58.7 µM | 2.72 µM | 8.17 µM |  |  | CCOC(=O)/C(=C\c1ccc(B(O)O)cc1)C(=O)c1sc(Nc2ccc(OC)cc2)nc1N(C)C | 0.57 µM | 25.8 µM |  |  |  |  |
